The source of these data is ChEMBL document CHEMBL1145917, “Neurosteroid analogues. 9. Conformationally constrained pregnanes: structure-activity studies of 13,24-cyclo-18,21-dinorcholane analogues of the GABA modulatory and anesthetic steroids (3alpha,5alpha)- and (3alpha,5beta)-3-hydroxypregnan-20-one” (J Med Chem, 2003).

A short description of test [1]: Loss of righting reflex in Xenopus laevis tadpole. The format is functional, frog. The settings on record: Amphibia, read-out: ED50 (the source's name). In a few lines:
(§1)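 Groups of 10 early pre-limb-bud X. laevis tadpoles were placed in 100 mL oxygenated Ringer's containing compound at various concentrations. Compound came from a 10 mM DMSO stock, about 0.1% DMSO final. Loss of righting and loss of swimming responses were scored. EC50 and Hill coefficient n were taken from a Hill equation fit.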

A short description of test [2]: Hill coefficient for loss of righting response. The format is functional. Put shortly: as §1
Test [3] can be described thus: Loss of swimming behavior in Xenopus laevis tadpole. The format is functional, frog. The settings on record: Amphibia, read-out: ED50 (the source's name). In a few lines:
as §1

Test [4] has as its target T1, GABA-A receptor; alpha-1/beta-2/gamma-2 (Rattus norvegicus) (UniProt P18508+P62813+P63138). As to the kind of experiment: In vitro current effect against rat GABA receptor alpha-1-beta-2-gamma-2 subunits expressed in Xenopus laevis oocytes at 0.1 uM (ratio +/- compound). Format: cell-based. Conditions: Oocyte. Put shortly:
(§2)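 Two-electrode voltage clamp at -70 mV, 2–5 days after injecting rat α1, β2 and γ2L cRNA (20–40 ng total, equal parts) into defolliculated stage V–VI oocytes held at 18 °C in ND96. Compound was co-applied with 2 μM GABA for 20 s and peak current measured. Value is the ratio of current with/without compound, from at least four oocytes.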

Test [5] has as its target GABA-A receptor; anion channel. Description: Non-competitive displacement of [35S]TBPS from picrotoxin binding site found in heterogeneous Gamma-aminobutyric acid A receptor in rat brain membranes. Format: cell membranes. Put shortly:
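Rat brain membranes (washed P2, 0.5 mg/mL final protein) incubated 2 h at room temperature with 5 μM GABA, 2 nM [35S]TBPS and steroid from DMSO (final 1 nM–10 μM) in 200 mM NaCl/50 mM potassium phosphate, pH 7.4. Nonspecific binding defined with 200 μM picrotoxinin. Filtration, scintillation counting, Hill fit for IC50. Triplicate points, two or three curves per steroid.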
For orientation: Loss of bound radioactivity is the signal in a displacement assay; it reports binding, not function.

Test [6] can be described thus: Hill coefficient for displacement of [35S]TBPS. The format is functional. In a few lines:
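Rat brain membrane P2 fraction washed three times in 200 mM NaCl / 50 mM potassium phosphate, pH 7.4. Assay used 0.5 mg/mL protein, 5 μM GABA, 2 nM [35S]TBPS and steroid at 1 nM–10 μM final (0.5% DMSO), 2 h at room temperature, then filtration and scintillation counting. Nonspecific binding was taken with 200 μM picrotoxinin. Triplicate points, 2–3 curves per steroid; Hill equation fit gives n.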

The nature of test [7]: Hill coefficient for loss of swimming response. Format: functional. Put shortly: as §1
In test [8] the target is T1, GABA-A receptor; alpha-1/beta-2/gamma-2 (Rattus norvegicus). Description: In vitro direct current effect against rat GABA receptor alpha-1-beta-2-gamma-2 subunits expressed in Xenopus laevis oocytes at 10 uM (ratio +/- compound, without GABA). Format: cell-based. Conditions: Oocyte. In a few lines:
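Same oocyte α1β2γ2L voltage-clamp setup at -70 mV, with peak current over 20 s applications. Compound was applied at 10 μM without GABA. Directly gated current is expressed as a ratio to the current evoked by 2 μM GABA, from at least four oocytes.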

For test [9] the target is unchanged. As to the kind of experiment: In vitro current effect against rat GABA receptor alpha-1-beta-2-gamma-2 subunits expressed in Xenopus laevis oocytes at 1 uM (ratio +/- compound). Format: cell-based. The settings on record: Oocyte. Put shortly: as §2
Test [10] shares this target. Description: In vitro current effect against rat GABA receptor alpha-1-beta-2-gamma-2 subunits expressed in Xenopus laevis oocytes at 10 uM (ratio +/- compound). The format is cell-based. The settings on record: Oocyte. Put shortly: as §2

In general, IC50 refers to the concentration at which inhibition is half-maximal. Low readings indicate greater potency, high ones weaker potency. `C[C@]12CC[C@@H](O)C[C@H]1CC[C@@H]1[C@@H]2CC[C@]23C=CC(=O)C[C@H]2CC[C@@H]13`: the EC50 in test [1] was found to be 560 nM; in test [3], 5.48 µM. In addition, the nHill in test [2] is -1.5; in [6], 0.95; in test [7], -33.5. The Ratio is 1.87 in [4], 0.26 in [8], 1.8 in test [9] and 4.44 in test [10]. This compound also yielded an IC50 in [5] of 4750 nM.

Regarding `C[C@]12CC[C@@H](O)C[C@H]1CC[C@H]1C3CCC4C(=O)C=CC[C@@]43CC[C@@H]12` (single isomer, unassigned), the EC50 in test [1] was determined as 2560 nM; in test [3], 8.95 µM. For the same compound, the figures for the nHill in test [2], in test [6] and in test [7] were -1.59, 1.15 and -19.8, respectively. Besides, the Ratio in test [4] came out at 1.07; in test [8], 0.11; in test [9], 1.17; in test [10], 2.34. The same compound showed a half-inhibitory concentration (IC50) in test [5] of 1570 nM.

`C[C@]12CC[C@@H](O)C[C@@H]1CC[C@H]1[C@@H]3CCC4CCC(=O)C[C@@]43CC[C@@H]12` (stereo not given in full): the figures for the EC50 in [1] and in test [3] were 1120 nM and 3.58 µM, respectively. For the same compound, the nHill in test [2] is -1.75; in [6], 1.14; in test [7] it was -16.7. Besides, the Ratio in test [4] worked out at 1.39; in [8], 0.32; in [9], 1.64; in test [10], 6.49. This compound also yielded an IC50 in [5] of 334 nM.

Take `C[C@]12CC[C@@H](O)C[C@@H]1CC[C@H]1[C@@H]3CCC4C=CC(=O)C[C@@]43CC[C@@H]12` (stereo not given in full): the EC50 in test [1] is 1280 nM; in test [3], 10 µM. Besides, the nHill is -1.16 in test [2], 0.89 in test [6] and -17 in test [7]. Moreover, the Ratio amounted to 1.59 in [4], 0.35 in test [8], 5.53 in [9] and 16.6 in [10]. This compound gave a 50% inhibitory concentration (IC50) in test [5] of 243 nM.
